Laboratory results reported in ChEMBL document CHEMBL1123074, “Aromatase inhibitors. Synthesis and biological activity of androstenedione derivatives” (J Med Chem, 1985).

Legend:
Aromatase [1] = target: T1, Aromatase (Homo sapiens, UniProt P11511); test: Percent inhibition of human placental Cytochrome P450 19A1 at 3:1 inhibitor: androstenedione (0.7 uM) ratio
T1 sequence (P11511 whole entry): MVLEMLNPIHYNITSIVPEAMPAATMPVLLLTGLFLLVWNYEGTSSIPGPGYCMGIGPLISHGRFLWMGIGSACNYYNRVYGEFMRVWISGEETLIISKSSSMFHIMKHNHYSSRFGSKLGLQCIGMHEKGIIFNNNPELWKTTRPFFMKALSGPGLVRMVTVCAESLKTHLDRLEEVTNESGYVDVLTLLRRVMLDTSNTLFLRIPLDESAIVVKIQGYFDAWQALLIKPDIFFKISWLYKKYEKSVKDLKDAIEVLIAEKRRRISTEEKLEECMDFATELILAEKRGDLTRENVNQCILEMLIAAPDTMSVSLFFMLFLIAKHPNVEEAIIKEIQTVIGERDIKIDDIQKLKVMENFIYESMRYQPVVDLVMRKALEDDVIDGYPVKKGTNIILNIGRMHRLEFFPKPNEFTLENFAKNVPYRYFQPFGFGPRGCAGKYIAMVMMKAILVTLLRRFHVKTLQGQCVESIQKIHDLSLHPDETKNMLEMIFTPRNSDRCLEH
Summary of the method: (§1)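 Human term placental microsomes (0.3-0.9 mg protein) incubated with test compound at stated inhibitor:substrate ratio, [4-14C]androstenedione, 0.7 μM androstenedione and NADPH-generating system (NADP, glucose 6-phosphate, glucose-6-phosphate dehydrogenase) in 0.1 M phosphate buffer pH 7.4, 30 min, 37 °C under oxygen. Stopped with [6,7-3H2]estradiol/estrone recovery markers and carriers; estrogens extracted, TLC-purified, quantified versus control.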

Aromatase [2] = target: T1, Aromatase; test: Percent inhibition of human placental Cytochrome P450 19A1 at 1:1 inhibitor: androstenedione (0.7 uM) ratio; summary of the method: as §1
Aromatase [3] = target: T1, Aromatase; test: Percent inhibition of human placental Cytochrome P450 19A1 at 6:1 inhibitor: androstenedione (0.7 uM) ratio; summary of the method: as §1

`CC(=O)OC1=C2CCC3C4CCC(=O)C4(C)CCC3C2(C)CCC1=O` (stereo unspecified) gave an Inhibition (Aromatase [1]) of 90% and an Inhibition (Aromatase [2]) of 81%.
`CC12CCC3C(C=CC4=C(O)C(=O)CCC43C)C1CCC2=O` (stereo unspecified) showed an Inhibition (Aromatase [1]) of 30% and an Inhibition (Aromatase [2]) of 8%.
`CC12CCC3C(CCC4=C(OC(=O)CCC(=O)O)C(=O)CCC43C)C1CCC2=O` (stereo unspecified) showed an Inhibition (Aromatase [1]) of 70%.
`CC12CCC3C(CCC4=C(Cl)C(=O)CCC43C)C1CCC2=O` (stereo unspecified) gave an Inhibition (Aromatase [1]) of 9% and an Inhibition (Aromatase [3]) of 43%.
`CC12CCC3C(CC(=O)C4=CC(=O)CCC43C)C1CCC2=O` (stereo unspecified) showed an Inhibition (Aromatase [1]) of 78%.
With `C[C@]12C=CC(=O)C=C1C=C[C@@H]1[C@@H]2CC[C@]2(C)C(=O)CC[C@@H]12` the Inhibition (Aromatase [1]) was 83% and the Inhibition (Aromatase [2]) was 69%.
`CC12C=CC(=O)C(O)=C1CCC1C2CCC2(C)C(=O)CCC12` (stereo unspecified) showed an Inhibition (Aromatase [1]) of 84% and an Inhibition (Aromatase [2]) of 66%.
Work on `COC1=C2CCC3C4CCC(=O)C4(C)CCC3C2(C)CCC1=O` (stereo unspecified) yielded an Inhibition (Aromatase [1]) of 7% and an Inhibition (Aromatase [3]) of 28%.
`C[C@]12CCC(=O)C(O)=C1CC[C@@H]1[C@@H]2CC[C@]2(C)C(=O)CC[C@@H]12` [FORMESTANE] showed an Inhibition (Aromatase [1]) of 91% and an Inhibition (Aromatase [2]) of 89%.
